# Results of several laboratories.
# Target: Myosin light chain kinase 2, skeletal/cardiac muscle (MYLK2, Homo sapiens, UniProt Q9H1R3)
Compound,read-out,method,concentration,remaining binding [%]
CCOC(=O)c1cc2cc(-c3cc(C(=O)NCc4ccc(C(=O)O)cc4)nn3C)ccc2[nH]1,cell-free assay,competition with immobilised ligand,0.1 µM,89
COc1ncc2cc3ccccc3nc2c1C#N,binding,competition with immobilised ligand,5 µM,84
CN(C)c1ncc(F)c(-c2cnn3ncccc23)n1,binding,,1 µM,100
CNC(=O)[C@@H]1CC[C@@H](n2c(-c3ccc4cnccc4c3)nc3ccc(C(=O)NCc4cccc(C(N)=O)c4)cc32)C1,binding,competition with immobilised ligand,1 µM,100
O=C(c1ccc(Nc2nccc(-c3cc4ccccc4s3)n2)cc1)N1CCC(N2CCCC2)CC1,binding,competition with immobilised ligand,1 µM,0.8
C[C@H]1CCN(c2nccc(-c3cnn4ncccc34)n2)C1,binding,,1 µM,79
O=C(NCC1CCOCC1)c1n[nH]cc1NC(=O)c1c(F)cccc1F,binding,competition with immobilised ligand,1 µM,100
COc1cnc(Nc2cccc(S(N)(=O)=O)c2)nc1N1CCN(c2ccccc2)C(=O)C1,binding,competition with immobilised ligand,1 µM,100
CN(C)CC#Cc1ccc(OCCCc2sc(N3CCc4cccc(C(=O)Nc5nc6ccccc6s5)c4C3)nc2C(=O)O)c(F)c1,cell-free assay,competition with immobilised ligand,1 µM,100
O=C(c1ccc(Nc2ncc(Cl)c(-c3cc4ccccc4s3)n2)cc1)N1CCC(N2CCCC2)CC1,binding,competition with immobilised ligand,1 µM,1.2
CCN1CCN(Cc2ccc(C(=O)Nc3ccc(C)c(Oc4ccc5c(c4)CC(=O)N5)c3)cc2C(F)(F)F)CC1,binding,competition with immobilised ligand,1 µM,100
CCC(=O)N[C@@H]1CC[C@H](C(=O)N(C)c2ccc(-c3nc4ccccc4o3)cc2)C1,cell-free assay,competition with immobilised ligand,1 µM,79
Cc1cnn2ncc(-c3ccnc(N(C)C)n3)c2c1,binding,,1 µM,100
O=C(NCCCN1CCOCC1)c1ccc(Nc2nccc(-c3cc4ccccc4s3)n2)cc1,binding,competition with immobilised ligand,1 µM,9.1
O=C(N1CCS(=O)(=O)CC1)N1C[C@H](c2ccc(OC(F)(F)F)cc2)C[C@H](c2nc(C3CC3)no2)C1,cell-free assay,competition with immobilised ligand,1 µM,100
CN(CCCC(F)(F)F)c1nccc(-c2cnn3ncccc23)n1,binding,,1 µM,98
C[C@@H](c1ccc(-n2cnc3c(N)ncnc32)cc1)N1CCc2nn(C)c(Cc3ccccc3)c2C1=O,binding,competition with immobilised ligand,0.1 µM,85
N[C@@H]1CCN(c2nccc(-c3cnn4ncccc34)n2)C1,binding,,1 µM,98
CS(=O)(=O)c1cc(C2(NC(=O)c3cncc4c3cnn4-c3ccc(F)cc3)CC2)ccn1,cell-free assay,competition with immobilised ligand,1 µM,100
CN(c1nccc(-c2cnn3ncccc23)n1)C1CC1,binding,,1 µM,100
COc1ccc2cc(OCC3(C(=O)O)CN(C(=O)c4ccc(F)cc4)C3)ccc2c1,cell-free assay,competition with immobilised ligand,1 µM,100
